≈ marks a conversion by molar mass, not a printed value.
Legend:
Assay type in all cases: functional
[1] = system: Enterococcus faecalis; experiment: Antimicrobial activity against vancomycin-susceptible Enterococcus faecalis MMX 101 after 18 to 20 hrs by microdilution method
Summary of the method: (§1)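 Standard microtiter plate-based broth microdilution assay. The top concentration tested was 64 µg/mL, so inhibition that was not reached is reported as >64 µg/mL. The strains are methicillin-susceptible S. aureus ATCC 29213 and vancomycin-susceptible E. faecalis MMX 101.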

[2] = system: Staphylococcus aureus; experiment: Antimicrobial activity against methicillin-resistant Staphylococcus aureus MMX 2002 after 18 to 20 hrs by microdilution method
[3] = system: Enterococcus faecalis; experiment: Antimicrobial activity against vancomycin-resistant Enterococcus faecalis MMX 486 expressing VanA after 18 to 20 hrs by microdilution method
[4] = system: Enterococcus faecalis; experiment: Antimicrobial activity against vancomycin-resistant Enterococcus faecalis MMX 202 expressing VanB after 18 to 20 hrs by microdilution method
[5] = system: Staphylococcus aureus; experiment: Antimicrobial activity against methicillin-susceptible Staphylococcus aureus ATCC 29213 after 18 to 20 hrs by microdilution method; summary of the method: as §1

With `CN[C@@H](CC(C)C)C(=O)N[C@@H]1C(=O)N[C@H](CC(N)=O)C(=O)N[C@@H]2C(=O)N[C@@H]3C(=O)N[C@@H](C(=O)N[C@H](C(=O)O)c4cc(O)cc(O)c4-c4cc3ccc4O)[C@@H](O)c3ccc(c(-c4ccoc4)c3)Oc3cc2cc(c3O[C@H]2O[C@@H](CO)[C@H](O)[C@@H](O)[C@@H]2O[C@H]2C[C@](C)(N)[C@H](O)[C@H](C)O2)Oc2ccc(cc2)[C@@H]1O` the MIC [1] was greater than 64 µg/mL, the MIC [2] was 64 µg/mL (≈ 44.2 µM) and the MIC [3] was greater than 64 µg/mL. For the same compound, the MIC [4] was greater than 64 µg/mL and the MIC [5] was 64 µg/mL (≈ 44.2 µM).

`CN[C@@H](CC(C)C)C(=O)N[C@@H]1C(=O)N[C@H](CC(N)=O)C(=O)N[C@@H]2C(=O)N[C@@H]3C(=O)N[C@@H](C(=O)N[C@H](C(=O)O)c4cc(O)cc(O)c4-c4cc3ccc4O)[C@@H](O)c3ccc(c(-c4cccc(C(N)=O)c4)c3)Oc3cc2cc(c3O[C@@H]2O[C@H](CO)[C@@H](O)[C@H](O)[C@H]2O[C@H]2C[C@](C)(N)[C@H](O)[C@H](C)O2)Oc2ccc(cc2)[C@@H]1O` gave an MIC [1] greater than 64 µg/mL, an MIC [2] greater than 64 µg/mL and an MIC [3] greater than 64 µg/mL. It also gave an MIC [4] greater than 64 µg/mL and an MIC [5] greater than 64 µg/mL.

For `CN[C@@H](CC(C)C)C(=O)N[C@@H]1C(=O)N[C@H](CC(N)=O)C(=O)N[C@@H]2C(=O)N[C@@H]3C(=O)N[C@@H](C(=O)N[C@H](C(=O)O)c4cc(O)cc(O)c4-c4cc3ccc4O)[C@@H](O)c3ccc(c(Cl)c3)Oc3cc2cc(c3O[C@H]2O[C@@H](CO)[C@H](O)[C@@H](O)[C@@H]2O[C@@H]2C[C@@](C)(N)[C@@H](O)[C@@H](C)O2)Oc2ccc(cc2)[C@@H]1O`, the MIC [1] was 8 µg/mL (≈ 5.65 µM), the MIC [2] was 4 µg/mL (≈ 2.83 µM) and the MIC [3] was greater than 64 µg/mL. It also gave an MIC [4] of 64 µg/mL (≈ 45.2 µM) and an MIC [5] of 4 µg/mL (≈ 2.83 µM).

Compound `CN[C@@H](CC(C)C)C(=O)N[C@@H]1C(=O)N[C@H](CC(N)=O)C(=O)N[C@@H]2C(=O)N[C@@H]3C(=O)N[C@@H](C(=O)N[C@H](C(=O)O)c4cc(O)cc(O)c4-c4cc3ccc4O)[C@@H](O)c3ccc(c(-c4ccc(-c5ccccc5)cc4)c3)Oc3cc2cc(c3O[C@@H]2O[C@H](CO)[C@@H](O)[C@H](O)[C@H]2O[C@H]2C[C@](C)(N)[C@H](O)[C@H](C)O2)Oc2ccc(cc2)[C@@H]1O` has an MIC [1] greater than 64 µg/mL, an MIC [2] greater than 64 µg/mL and an MIC [3] greater than 64 µg/mL. It also gave an MIC [4] greater than 64 µg/mL and an MIC [5] greater than 64 µg/mL.

`CN[C@@H](CC(C)C)C(=O)N[C@@H]1C(=O)N[C@H](CC(N)=O)C(=O)N[C@@H]2C(=O)N[C@@H]3C(=O)N[C@@H](C(=O)N[C@H](C(=O)O)c4cc(O)cc(O)c4-c4cc3ccc4O)[C@@H](O)c3ccc(c(-c4cccc(CN)c4)c3)Oc3cc2cc(c3O[C@@H]2O[C@H](CO)[C@@H](O)[C@H](O)[C@H]2O[C@H]2C[C@](C)(N)[C@H](O)[C@H](C)O2)Oc2ccc(cc2)[C@@H]1O` gave an MIC [1] greater than 64 µg/mL, an MIC [2] greater than 64 µg/mL and an MIC [3] greater than 64 µg/mL. For the same compound, the MIC [4] was greater than 64 µg/mL and the MIC [5] was greater than 64 µg/mL.

For `CCCCCC/C=C/c1cc2ccc1Oc1cc3cc(c1O[C@@H]1O[C@H](CO)[C@@H](O)[C@H](O)[C@H]1O[C@H]1C[C@](C)(N)[C@H](O)[C@H](C)O1)Oc1ccc(cc1)[C@H](O)[C@H](NC(=O)[C@@H](CC(C)C)NC)C(=O)N[C@H](CC(N)=O)C(=O)N[C@@H]3C(=O)N[C@@H]1C(=O)N[C@@H](C(=O)N[C@H](C(=O)O)c3cc(O)cc(O)c3-c3cc1ccc3O)[C@H]2O`, the MIC [1] was greater than 64 µg/mL, the MIC [2] was greater than 64 µg/mL and the MIC [3] was greater than 64 µg/mL. The MIC [4] was greater than 64 µg/mL and the MIC [5] was greater than 64 µg/mL.

Compound `CN[C@@H](CC(C)C)C(=O)N[C@@H]1C(=O)N[C@H](CC(N)=O)C(=O)N[C@@H]2C(=O)N[C@@H]3C(=O)N[C@@H](C(=O)N[C@H](C(=O)O)c4cc(O)cc(O)c4-c4cc3ccc4O)[C@@H](O)c3ccc(cc3)Oc3cc2cc(c3O[C@@H]2O[C@H](CO)[C@@H](O)[C@H](O)[C@H]2O[C@H]2C[C@](C)(N)[C@H](O)[C@H](C)O2)Oc2ccc(cc2)[C@@H]1O` has an MIC [1] of 32 µg/mL (≈ 23.2 µM), an MIC [2] of 8 µg/mL (≈ 5.8 µM) and an MIC [3] greater than 64 µg/mL. The MIC [4] was greater than 64 µg/mL and the MIC [5] was 8 µg/mL (≈ 5.8 µM).

`CN[C@@H](CC(C)C)C(=O)N[C@@H]1C(=O)N[C@H](CC(N)=O)C(=O)N[C@@H]2C(=O)N[C@@H]3C(=O)N[C@@H](C(=O)N[C@H](C(=O)O)c4cc(O)cc(O)c4-c4cc3ccc4O)[C@@H](O)c3ccc(c(-c4ccc5[nH]ccc5c4)c3)Oc3cc2cc(c3O[C@@H]2O[C@H](CO)[C@@H](O)[C@H](O)[C@H]2O[C@H]2C[C@](C)(N)[C@H](O)[C@H](C)O2)Oc2ccc(cc2)[C@@H]1O` gave an MIC [1] greater than 64 µg/mL, an MIC [2] greater than 64 µg/mL and an MIC [3] greater than 64 µg/mL. It also gave an MIC [4] greater than 64 µg/mL and an MIC [5] greater than 64 µg/mL.

For `CN[C@@H](CC(C)C)C(=O)N[C@@H]1C(=O)N[C@H](CC(N)=O)C(=O)N[C@@H]2C(=O)N[C@@H]3C(=O)N[C@@H](C(=O)N[C@H](C(=O)O)c4cc(O)cc(O)c4-c4cc3ccc4O)[C@@H](O)c3ccc(c(-c4cccc(F)c4)c3)Oc3cc2cc(c3O[C@@H]2O[C@H](CO)[C@@H](O)[C@H](O)[C@H]2O[C@H]2C[C@](C)(N)[C@H](O)[C@H](C)O2)Oc2ccc(cc2)[C@@H]1O`, the MIC [1] was greater than 64 µg/mL, the MIC [2] was greater than 64 µg/mL and the MIC [3] was greater than 64 µg/mL. The MIC [4] was greater than 64 µg/mL and the MIC [5] was greater than 64 µg/mL.

Work on `CC(=O)NC[C@H]1CN(c2ccc(N3CCOCC3)c(F)c2)C(=O)O1` [LINEZOLID] yielded an MIC [2] of 1 µg/mL (≈ 2.96 µM).

For `CN[C@H](CC(C)C)C(=O)N[C@H]1C(=O)N[C@@H](CC(N)=O)C(=O)N[C@H]2C(=O)N[C@H]3C(=O)N[C@H](C(=O)N[C@H](C(=O)O)c4cc(O)cc(O)c4-c4cc3ccc4O)[C@H](O)c3ccc(c(Cl)c3)Oc3cc2cc(c3O[C@@H]2O[C@H](CO)[C@@H](O)[C@H](O)[C@H]2O[C@H]2C[C@](C)(N)[C@H](O)[C@H](C)O2)Oc2ccc(cc2Cl)[C@H]1O` [VANCOMYCIN], the MIC [1] was 2 µg/mL (≈ 1.38 µM), the MIC [3] was greater than 64 µg/mL and the MIC [4] was 8 µg/mL (≈ 5.52 µM).

From ChEMBL document CHEMBL3751726, “A stepwise dechlorination/cross-coupling strategy to diversify the vancomycin 'in-chloride'” (2016)
